SMILES strings stand for the structures.

Data set [1] concerns the target P-glycoprotein (ABCB1) (Homo sapiens, UniProt P08183). The data set is described as follows: Inhibition of P-glycoprotein in human doxorubicin-resistant K562 cells assessed as maximal increase of pirarubicin accumulation by spectrofluorometric analysis relative to control. The settings on record: probe pirarubicin. The format is cell-based.
Data set [2] has as its target ATP-dependent translocase ABCB1 (Homo sapiens, UniProt P08183). The data set is described as follows: Inhibition of P-glycoprotein in human doxorubicin-resistant K562 cells assessed as half maximal increase of pirarubicin accumulation by spectrofluorometric analysis. The format is cell-based.
For data set [3], the system named is K562. The data set is described as follows: Reversal fold, ratio of doxorubicin IC50 for doxorubicin-resistant human K562 cells in absence of compound to doxorubicin IC50 for doxorubicin-resistant human K562 cells in presence of 0.1 uM of compound. In kind it is functional. In a few lines:
(§1)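 K562/DOX cells seeded at 3000 cells/well and exposed to doxorubicin (0.001-10 µM) with or without modulator (0.1 or 1.0 µM; DMSO stocks diluted in complete medium) for 72 h at 37 °C, 5% CO2. Viability read by MTT (3 h, DMSO solubilization, 540 nm). Doxorubicin IC50 taken from plotted curves. RF = IC50 without modulator / IC50 with modulator. Quadruplicate cultures.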

Data set [4] concerns K562. The data set is described as follows: Reversal fold, ratio of doxorubicin IC50 for doxorubicin-resistant human K562 cells in absence of compound to doxorubicin IC50 for doxorubicin-resistant human K562 cells in presence of 1 uM of compound. The format is functional. The essentials: as §1
In data set [5] the test system is K562. The data set is described as follows: Cytotoxicity against human doxorubicin-resistant K562 cells at 1 uM after 72 hrs by MTT assay. In kind it is cell-based. The settings on record: k562, 72 h. In a few lines: (§2)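 Intrinsic cytotoxicity of compound alone (no doxorubicin) tested at 1.0 µM on K562 and K562/DOX cells. Cells in exponential growth (3-5 × 10^5 cells/mL) seeded at 3000 cells/well and incubated 72 h at 37 °C, 5% CO2. MTT added for a further 3 h, formazan dissolved in DMSO, absorbance read at 540 nm. Quadruplicate cultures.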
For orientation: Formazan colour is commonly taken as a measure of viable cells.

Data set [6] relates to K562. The data set is described as follows: Cytotoxicity against human K562 cells at 1 uM after 72 hrs by MTT assay. In kind it is cell-based. The settings on record: k562, 72 h. The essentials: as §2

ATP-dependent translocase ABCB1, sequence (P08183 whole entry): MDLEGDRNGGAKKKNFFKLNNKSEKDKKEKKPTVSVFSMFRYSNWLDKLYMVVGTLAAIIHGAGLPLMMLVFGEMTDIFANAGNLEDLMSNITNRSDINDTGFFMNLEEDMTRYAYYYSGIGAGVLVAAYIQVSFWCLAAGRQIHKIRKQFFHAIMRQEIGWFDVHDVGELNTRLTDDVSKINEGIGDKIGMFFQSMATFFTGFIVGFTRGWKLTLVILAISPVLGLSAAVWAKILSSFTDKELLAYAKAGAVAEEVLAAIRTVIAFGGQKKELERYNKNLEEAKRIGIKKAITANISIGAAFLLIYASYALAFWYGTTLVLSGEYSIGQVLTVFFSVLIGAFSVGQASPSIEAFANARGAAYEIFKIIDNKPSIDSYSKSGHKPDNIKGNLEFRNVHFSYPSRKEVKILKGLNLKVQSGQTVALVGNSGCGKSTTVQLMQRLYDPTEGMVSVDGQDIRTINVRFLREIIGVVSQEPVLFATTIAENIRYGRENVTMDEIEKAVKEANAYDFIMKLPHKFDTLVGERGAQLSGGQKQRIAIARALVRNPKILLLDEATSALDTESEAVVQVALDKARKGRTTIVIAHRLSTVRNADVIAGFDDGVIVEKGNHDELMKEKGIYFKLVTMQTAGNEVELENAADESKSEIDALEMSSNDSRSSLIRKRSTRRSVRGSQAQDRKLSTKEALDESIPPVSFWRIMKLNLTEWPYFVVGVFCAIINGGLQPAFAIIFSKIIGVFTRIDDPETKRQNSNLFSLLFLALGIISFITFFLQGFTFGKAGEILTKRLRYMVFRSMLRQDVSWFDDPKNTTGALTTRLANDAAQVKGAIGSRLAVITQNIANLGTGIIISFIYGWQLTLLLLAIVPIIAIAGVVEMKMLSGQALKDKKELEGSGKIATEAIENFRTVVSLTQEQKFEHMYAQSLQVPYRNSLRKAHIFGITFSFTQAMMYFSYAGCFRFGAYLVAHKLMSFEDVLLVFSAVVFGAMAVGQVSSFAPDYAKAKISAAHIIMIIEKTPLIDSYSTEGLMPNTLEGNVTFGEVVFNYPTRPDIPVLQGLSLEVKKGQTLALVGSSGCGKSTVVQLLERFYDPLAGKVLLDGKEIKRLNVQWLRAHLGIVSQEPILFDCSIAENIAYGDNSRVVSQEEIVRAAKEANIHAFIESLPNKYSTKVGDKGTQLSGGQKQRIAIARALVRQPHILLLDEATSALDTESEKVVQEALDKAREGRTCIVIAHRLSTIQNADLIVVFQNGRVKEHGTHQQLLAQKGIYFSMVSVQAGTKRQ
P-glycoprotein (ABCB1), sequence (P08183 whole entry): as above

Broadly, the Emax is the size of the effect at its maximum, as opposed to the concentration needed. As to `COc1ccc(C(C#N)(CCCNCc2c3ccccc3cc3ccccc23)C(C)C)cc1OC` (centres undefined), the Emax in data set [1] turned out to be 70%.

Usually IC50 stands for the concentration that inhibits the measured activity by half. Regarding `COc1cc(CCC(=O)O[C@H]2CC[C@H](N(C)[C@H]3CC[C@H](OC(=O)c4cc(OC)c(OC)c(OC)c4)CC3)CC2)cc(OC)c1OC`, the Emax in data set [1] was determined as 76%. Moreover, the concentration for half-maximal inhibition (IC50) in data set [2] came out at 610 nM.

As for `COc1cc(CCC(=O)O[C@H]2CC[C@@H](N(C)[C@H]3CC[C@@H](OC(=O)c4cc(OC)c(OC)c(OC)c4)CC3)CC2)cc(OC)c1OC`, in data set [1], the maximal response (Emax) was determined as 76%. The IC50 in data set [2] turned out to be 1100 nM.

With `COc1cc(C#CC(=O)O[C@H]2CC[C@H](N(C)[C@H]3CC[C@H](OC(=O)c4cc(OC)c(OC)c(OC)c4)CC3)CC2)cc(OC)c1OC`, the “Ratio IC50” value in data set [3] came to 0.6; in data set [4] it was 1.9. Further, the Activity result in data set [5] and in data set [6] was “Non-toxic” each time. Also, in data set [1], the maximal response (Emax) was determined as 99%. In addition, the IC50 in data set [2] was found to be 70 nM.

Consider `COc1cc(C#CC(=O)O[C@H]2CC[C@@H](N(C)[C@H]3CC[C@@H](OC(=O)c4cc(OC)c(OC)c(OC)c4)CC3)CC2)cc(OC)c1OC`, for which the “Ratio IC50” value in data set [3] worked out at 2.3; in data set [4], 4.5. In addition, the Activity entry in data set [5] and in data set [6] was “Non-toxic” throughout. In data set [1], the Emax was 99%. Moreover, the concentration for half-maximal inhibition (IC50) in data set [2] amounted to 70 nM.

As to `COc1cc(/C=C/C(=O)O[C@H]2CC[C@H](N(C)[C@H]3CC[C@H](OC(=O)c4cc(OC)c(OC)c(OC)c4)CC3)CC2)cc(OC)c1OC`, the “Ratio IC50” value in data set [4] was 9.2. Further, the maximal effect (Emax) in data set [1] was 81%. Also, in data set [2], the IC50 was 320 nM.

On to `COc1cc(/C=C/C(=O)O[C@H]2CC[C@@H](N(C)[C@H]3CC[C@@H](OC(=O)c4cc(OC)c(OC)c(OC)c4)CC3)CC2)cc(OC)c1OC`, for which, in data set [4], the “Ratio IC50” value worked out at 9.8. Moreover, the Emax in data set [1] came to 80%. Besides, the IC50 in data set [2] is 30 nM.

Take `COc1cc(/C=C/C(=O)O[C@H]2CC[C@@H](N(C)[C@H]3CC[C@H](OC(=O)c4cc(OC)c(OC)c(OC)c4)CC3)CC2)cc(OC)c1OC`: the “Ratio IC50” value in data set [4] was 20.3. In data set [1], the Emax is 98%. Moreover, the 50% inhibitory concentration (IC50) in data set [2] stood at 12 nM.

As for `COc1ccc(C(C#N)(CCC(=O)O[C@H]2CC[C@H](N(C)[C@H]3CC[C@H](OC(=O)/C=C/c4cc(OC)c(OC)c(OC)c4)CC3)CC2)C(C)C)cc1OC` (some centres undefined), in data set [1], the maximal effect (Emax) turned out to be 99%. Also, the IC50 in data set [2] is 140 nM.

Regarding `COc1ccc(C(C#N)(CCC(=O)O[C@H]2CC[C@@H](N(C)[C@H]3CC[C@@H](OC(=O)/C=C/c4cc(OC)c(OC)c(OC)c4)CC3)CC2)C(C)C)cc1OC` (some centres undefined), in data set [1], the maximal effect (Emax) stood at 99%. Besides, the IC50 in data set [2] worked out at 150 nM.

Regarding `COc1cc(/C=C/C(=O)O[C@H]2CC[C@H](N(C)[C@H]3CC[C@H](OC(=O)C4c5ccccc5-c5ccccc54)CC3)CC2)cc(OC)c1OC`, the entries for the “Ratio IC50” value in data set [3] and in data set [4] were 2 and 2.9, respectively. Besides, the Activity entry in data set [5] and in data set [6] was “Non-toxic” throughout. Further, the Emax in data set [1] stood at 94%. Further, the half-inhibitory concentration (IC50) in data set [2] is 75 nM.

For `COc1cc(/C=C/C(=O)O[C@H]2CC[C@@H](N(C)[C@H]3CC[C@@H](OC(=O)C4c5ccccc5-c5ccccc54)CC3)CC2)cc(OC)c1OC`, in data set [1], the maximum response (Emax) stood at 90%. Moreover, the IC50 in data set [2] was determined as 180 nM.

For `COc1ccc(C(C(=O)O[C@H]2CC[C@H](N(C)[C@H]3CC[C@H](OC(=O)C#Cc4cc(OC)c(OC)c(OC)c4)CC3)CC2)c2ccc(OC)cc2)cc1`, the Emax in data set [1] was 74%. Besides, the concentration for half-maximal inhibition (IC50) in data set [2] came out at 140 nM.

Take `COc1cc(C#CC(=O)O[C@H]2CC[C@H](N(C)[C@H]3CC[C@H](OC(=O)C4c5ccccc5-c5ccccc54)CC3)CC2)cc(OC)c1OC`: the maximum response (Emax) in data set [1] is 77%. Besides, the half-maximal inhibitory concentration (IC50) in data set [2] stood at 500 nM.

Turning to `COc1cc(C#CC(=O)O[C@H]2CC[C@@H](N(C)[C@H]3CC[C@@H](OC(=O)C4c5ccccc5-c5ccccc54)CC3)CC2)cc(OC)c1OC`, in data set [1], the Emax worked out at 89%. For the same molecule, in data set [2], the IC50 stood at 50 nM.

Take `COc1cc(/C=C/C(=O)O[C@H]2CC[C@H](N(C)[C@H]3CC[C@@H](OC(=O)c4cc(OC)c(OC)c(OC)c4)CC3)CC2)cc(OC)c1OC` (mixture of isomers): the “Ratio IC50” value in data set [4] was 7.7. Further, the Emax in data set [1] is 85%. Moreover, the IC50 in data set [2] was determined as 92 nM.

With `COc1cc(CCC(=O)O[C@H]2CC[C@H](N(C)[C@H]3CC[C@@H](OC(=O)c4cc(OC)c(OC)c(OC)c4)CC3)CC2)cc(OC)c1OC` (mixture of isomers), the Emax in data set [1] came out at 75%. For the same molecule, in data set [2], the concentration for half-maximal inhibition (IC50) amounted to 630 nM.

On to `COc1cc(CCC(=O)O[C@H]2CC[C@@H](N(C)[C@H]3CC[C@H](OC(=O)c4cc(OC)c(OC)c(OC)c4)CC3)CC2)cc(OC)c1OC` (mixture of isomers), for which the Emax in data set [1] turned out to be 77%. In data set [2], the IC50 was 350 nM.

Consider `COc1cc(C#CC(=O)O[C@H]2CC[C@H](N(C)[C@H]3CC[C@@H](OC(=O)c4cc(OC)c(OC)c(OC)c4)CC3)CC2)cc(OC)c1OC` (mixture of isomers), for which the “Ratio IC50” value in data set [3] is listed as 1.6; in data set [4] it was 1.5. For the same molecule, the Activity result in data set [5] and in data set [6] was “Non-toxic” each time. Also, in data set [1], the maximal response (Emax) turned out to be 98%. Also, the IC50 in data set [2] stood at 80 nM.

Turning to `COc1cc(C#CC(=O)O[C@H]2CC[C@@H](N(C)[C@H]3CC[C@H](OC(=O)c4cc(OC)c(OC)c(OC)c4)CC3)CC2)cc(OC)c1OC` (mixture of isomers), the figures for the “Ratio IC50” value in data set [3] and in data set [4] were 2 and 8.5, respectively. In addition, the Activity result in data set [5] and in data set [6] was “Non-toxic” throughout. Further, the maximal response (Emax) in data set [1] was 99%. The IC50 in data set [2] came out at 20 nM.

As to `COc1ccc(C(C#N)(CCC(=O)O[C@H]2CC[C@H](N(C)[C@H]3CC[C@@H](OC(=O)/C=C/c4cc(OC)c(OC)c(OC)c4)CC3)CC2)C(C)C)cc1OC` (mixture of isomers), in data set [1], the maximal response (Emax) is 88%. Moreover, the concentration for half-maximal inhibition (IC50) in data set [2] turned out to be 240 nM.

In the case of `COc1ccc(C(C#N)(CCC(=O)O[C@H]2CC[C@@H](N(C)[C@H]3CC[C@H](OC(=O)/C=C/c4cc(OC)c(OC)c(OC)c4)CC3)CC2)C(C)C)cc1OC` (mixture of isomers), the “Ratio IC50” value in data set [3] amounted to 3; in data set [4], 10.7. In addition, the Activity entry in data set [5] and in data set [6] was “Non-toxic” each time. For the same molecule, the Emax in data set [1] came out at 89%. Besides, in data set [2], the IC50 came out at 80 nM.

`COc1cc(/C=C/C(=O)O[C@H]2CC[C@@H](N(C)[C@H]3CC[C@H](OC(=O)C4c5ccccc5-c5ccccc54)CC3)CC2)cc(OC)c1OC` (mixture of isomers): the entries for the “Ratio IC50” value in data set [3] and in data set [4] were 2.3 and 5, respectively. Also, the Activity entry in data set [5] and in data set [6] was “Non-toxic” throughout. Also, in data set [1], the Emax amounted to 81%. The IC50 in data set [2] is 80 nM.

For the molecule `COc1cc(/C=C/C(=O)O[C@H]2CC[C@H](N(C)[C@H]3CC[C@@H](OC(=O)C4c5ccccc5-c5ccccc54)CC3)CC2)cc(OC)c1OC` (mixture of isomers), in data set [1], the Emax came to 99%. Further, the concentration for half-maximal inhibition (IC50) in data set [2] stood at 150 nM.

On to `COc1ccc(C(C(=O)O[C@H]2CC[C@H](N(C)[C@H]3CC[C@@H](OC(=O)C#Cc4cc(OC)c(OC)c(OC)c4)CC3)CC2)c2ccc(OC)cc2)cc1` (mixture of isomers), for which, in data set [1], the Emax came out at 76%. The half-maximal inhibitory concentration (IC50) in data set [2] is 130 nM.

As for `COc1ccc(C(C(=O)O[C@H]2CC[C@@H](N(C)[C@H]3CC[C@@H](OC(=O)C#Cc4cc(OC)c(OC)c(OC)c4)CC3)CC2)c2ccc(OC)cc2)cc1` (mixture of isomers), the maximum response (Emax) in data set [1] was 94%. Moreover, in data set [2], the IC50 was determined as 120 nM.

`COc1ccc(C(C(=O)O[C@H]2CC[C@@H](N(C)[C@H]3CC[C@H](OC(=O)C#Cc4cc(OC)c(OC)c(OC)c4)CC3)CC2)c2ccc(OC)cc2)cc1` (mixture of isomers): the maximum response (Emax) in data set [1] was determined as 99%. For the same molecule, the half-maximal inhibitory concentration (IC50) in data set [2] worked out at 20 nM.

For the molecule `COc1cc(C#CC(=O)O[C@H]2CC[C@@H](N(C)[C@H]3CC[C@H](OC(=O)C4c5ccccc5-c5ccccc54)CC3)CC2)cc(OC)c1OC` (mixture of isomers), in data set [1], the Emax worked out at 96%. Also, in data set [2], the concentration for half-maximal inhibition (IC50) is 120 nM.

For the molecule `COc1cc(C#CC(=O)O[C@H]2CC[C@H](N(C)[C@H]3CC[C@@H](OC(=O)C4c5ccccc5-c5ccccc54)CC3)CC2)cc(OC)c1OC` (mixture of isomers), the maximal effect (Emax) in data set [1] is 91%. In addition, in data set [2], the IC50 came out at 290 nM.

These data come from ChEMBL document CHEMBL2311325, “New structure-activity relationship studies in a series of N,N-bis(cyclohexanol)amine aryl esters as potent reversers of P-glycoprotein-mediated multidrug resistance (MDR)” (Bioorg Med Chem, 2013).
